Publication PMC8576641 (The Journal of organic chemistry, 2021)
Marks after values point to notes of the source that are not given here. No end group written: not given here.

Assay: CD thermal denaturation
Type: physicochemical
Conditions: 291 K; NMR and CD data together

Substance | χF / % fold (NMR and CD collectively)
Ac-WVWNPATGKWVW-NH2 [2a] | > 90%
RWVWNPATGKWVWE [3a] | 89–93%

Same assay, conditions: entropic difference between pairs as printed: 2b/2a, 3d/3e

Substance | T·ΔΔSF°
Ac-WVWGPGTGKWVW-NH2 [2b] | 3.25 kcal/mol
RWVWGGGGKKGGGGWVWE [3d] | -3.53 kcal/mol

Same assay, conditions: folding free energy at 298 K, two-state model from CD melts

Substance | ΔGF°
Ac-WVWNPATGKWVW-NH2 [2a] | -2.36 kcal/mol

Same assay, conditions: free energy at temperature T* of maximal stability, from thermostability curves

Substance | ΔGF*
RWVWRDYRGDMGFDWVWE [3f] | -3.18 kcal/mol
Ac-WVWNPATGKWVW-NH2 [2a] | -2.50 kcal/mol
RWHWNPATGKWVWE [3b] | -1.84 kcal/mol

Same assay, conditions: heat capacity of folding, two-state model from CD melts

Substance | ΔCpF°
RWNPATGKWE [3c] | −106 cal·mol^−1·deg^−1
RWVWNPATGKWVWE [3a] | −53 cal·mol^−1·deg^−1
RWHWNPATGKWVWE [3b] | −158 ± 3 cal·mol^−1·deg^−1

Same assay, conditions: local β-strap folding at 291 K (18 °C) from best-fitted melting curves of [θ(T)]228; phosphate buffer 15 mM, pH 6.5

Substance | β-Strap %-fold χF at 291K
RWVWRDYRGDMGFDWVWE [3f] | 82 ± 1%
RWVWRDYRFDMGFDWVWE [3e] | 55 ± 1%
Ac-WVWNPATGKWVW-NH2 [2a] | 99 ± 1%
Ac-WNPATGKWTG-NH2 [1a] | 28 ± 1%
RWNPATGKWE [3c] | 84 ± 11%
Ac-WVWGPGTGKWVW-NH2 [2b] | 56 ± 1%
RWVWNPATGKWVWE [3a] | 89 ± 14%
RWHWNPATGKWVWE [3b] | 95 ± 2%
Ac-WDDATKTWTG-NH2 [1b] | 54 ± 7%
RWVWGGGGKKGGGGWVWE [3d] | 88 ± 1%
Ac-WTFNPATGKFKWTG-NH2 [1c] | 63 ± 4%

Same assay, conditions: plateau of thermal stability from 0 to ~50 °C; dynamic equilibrium of stable conformational states

Substance | % folded below 50 °C
Ac-WVWNPATGKWVW-NH2 [2a] | > 80%
RWVWNPATGKWVWE [3a] | > 80%
RWHWNPATGKWVWE [3b] | > 80%

Assay: Loop %-folding by 1H NMR from glycine Hα/α' splitting
Type: physicochemical
Conditions: 291 K; ΔδHα/α'G(L4) model with 0.33 ppm as fully-folded state (model of ref 27)
Procedure, shortened: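 Peptide samples at 3–10 mM for 1H NMR, TOCSY (80 ms mixing), NOESY (200 ms mixing) and 1H–13C HSQC. Samples for 1H–15N HSQC and HMBC were at 10–20 mM, with some constructs at 10–70 mM. Chemical shift deviations are experimental δH minus calculated random-coil δH. Random-coil values were checked against random-coil reference peptides (Δ|CSD| ≤ 0.20 ppm).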

Substance | Loop %-fold χF (value in parentheses)
Ac-WVWNPATGKWVW-NH2 [2a] | 154%
Ac-WNPATGKWTG-NH2 [1a] | 70%
RWNPATGKWE [3c] | 139%
Ac-WVWGPGTGKWVW-NH2 [2b] | 9%
RWVWNPATGKWVWE [3a] | 154%
RWHWNPATGKWVWE [3b] | 167%
Ac-WTFNPATGKFKWTG-NH2 [1c] | 151%

Assay: Kinetic solubility in phosphate buffer
Type: physicochemical
Conditions: phosphate buffer (PB, 50 mM), pH 7.4

Substance | solubility
RWVWRDYRGDMGFDWVWE [3f] | 8.2 mM
RWVWRDYRFDMGFDWVWE [3e] | 0.6 mM
Ac-WVWNPATGKWVW-NH2 [2a] | 1.2 mM
Ac-WNPATGKWTG-NH2 [1a] | 2.9 mM
RWNPATGKWE [3c] | 39.5 mM
Ac-WVWGPGTGKWVW-NH2 [2b] | 0.8 mM
RWVWNPATGKWVWE [3a] | 27.1 mM
RWHWNPATGKWVWE [3b] | 56.3 mM
Ac-WDDATKTWTG-NH2 [1b] | 35.3 mM
RWVWGGGGKKGGGGWVWE [3d] | 5.8 mM
Ac-WTFNPATGKFKWTG-NH2 [1c] | 22.3 mM

Assay: not given
Conditions: 298 K; average of HN CSD values at T(L3), K(S+1) and G(L4) ΔδHα/α', K1R-HP7 as fully-folded state; cited from earlier work

Substance | Loop %-fold χF
Ac-W-NPATGK-W-NH2 [Tr-HP7] | 49 ± 1%^d
Ac-NPATGK-NH2 [Loop] | 6 ± 7%^d
KTW-NPATGK-WTE [HP7] | 89 ± 1%^d
